14 compounds from ChEMBL document CHEMBL1149191, “Novel pyridazino[4,3-b]indoles with dual inhibitory activity against Mycobacterium tuberculosis and monoamine oxidase” (J Med Chem, 2004) can be followed below.

pIC50: −log10 of the molar value. Converted amounts (≈) assume the structure as drawn.

The subject of experiment [1] is Mycobacterium tuberculosis. Nature of the experiment: In vitro inhibition of Mycobacterium tuberculosis H37Rv, determined at 0.2 ug/mL. Type of experiment: functional. An outline of the steps:
(§1)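 M. tuberculosis H37Rv (Pasteur) grown twice for 1 week each in Dubos broth at 37 °C, washed, then filtered to remove clumps. 25 × 10⁴ CFU per well in RPMI 1640 with 5 mM HEPES, 2 mM L-glutamine and 2% FBS. Compound added from DMSO stock; 5,6-[³H]-uracil added at 24 h, then 18 h at 37 °C.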

The subject of experiment [2] is Mycobacterium tuberculosis. Nature of the experiment: In vitro inhibition of Mycobacterium tuberculosis H37Rv, determined at 2 ug/mL. The class given is functional. The gist of the method:
as §1

For experiment [3], the system named is Mycobacterium tuberculosis. Nature of the experiment: In vitro inhibition of Mycobacterium tuberculosis H37Rv, determined at 20 ug/mL. The class given is functional. An outline of the steps: as §1
The test system of experiment [4] is Mycobacterium tuberculosis. In words: Minimal inhibitory activity of compound against Mycobacterium tuberculosis H37Rv. Type of experiment: functional. An outline of the steps:
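Same H37Rv [³H]-uracil incorporation assay: compound at final 20, 2.0 and 0.2 μg/mL, 24 h, then 1 μCi 5,6-[³H]-uracil for 18 h at 37 °C, harvested on filters, scintillation counted, triplicate. MIC50 is the concentration giving 50% reduction in cpm versus drug-free plate at the same bacterial dilution.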

Experiment [5] concerns the target T1, Amine oxidase [flavin-containing] A (Rattus norvegicus, UniProt P21396).
T1 sequence (P21396 whole entry): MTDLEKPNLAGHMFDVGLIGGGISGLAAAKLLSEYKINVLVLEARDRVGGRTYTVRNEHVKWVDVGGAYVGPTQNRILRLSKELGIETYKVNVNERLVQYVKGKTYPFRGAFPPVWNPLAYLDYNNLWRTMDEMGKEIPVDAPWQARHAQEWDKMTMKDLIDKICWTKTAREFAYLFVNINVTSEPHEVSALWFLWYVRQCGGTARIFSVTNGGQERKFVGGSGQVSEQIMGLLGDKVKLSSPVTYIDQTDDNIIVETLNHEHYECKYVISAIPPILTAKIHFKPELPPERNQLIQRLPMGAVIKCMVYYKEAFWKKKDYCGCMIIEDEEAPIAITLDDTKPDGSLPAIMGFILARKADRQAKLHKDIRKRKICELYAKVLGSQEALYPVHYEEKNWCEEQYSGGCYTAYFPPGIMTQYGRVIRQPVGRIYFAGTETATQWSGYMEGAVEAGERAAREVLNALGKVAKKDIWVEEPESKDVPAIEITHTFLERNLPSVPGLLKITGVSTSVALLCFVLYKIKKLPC
Nature of the experiment: Inhibition of Monoamine oxidase A from rat liver mitochondria. An outline of the steps: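 Rat liver mitochondria from differential centrifugation, in 50 mM phosphate buffer pH 7.4. Preincubated with inhibitor (10⁻⁸–10⁻³ or 10⁻⁴ M) for 60 min at 37 °C. MAO-A activity measured radiometrically as ¹⁴C-aldehyde formed from 0.1 mM [¹⁴C]-5-hydroxytryptamine creatinine sulfate; IC50 reported.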

Experiment [6] deals with T2, Amine oxidase [flavin-containing] B (Rattus norvegicus, UniProt P19643).
T2 sequence (P19643 whole entry): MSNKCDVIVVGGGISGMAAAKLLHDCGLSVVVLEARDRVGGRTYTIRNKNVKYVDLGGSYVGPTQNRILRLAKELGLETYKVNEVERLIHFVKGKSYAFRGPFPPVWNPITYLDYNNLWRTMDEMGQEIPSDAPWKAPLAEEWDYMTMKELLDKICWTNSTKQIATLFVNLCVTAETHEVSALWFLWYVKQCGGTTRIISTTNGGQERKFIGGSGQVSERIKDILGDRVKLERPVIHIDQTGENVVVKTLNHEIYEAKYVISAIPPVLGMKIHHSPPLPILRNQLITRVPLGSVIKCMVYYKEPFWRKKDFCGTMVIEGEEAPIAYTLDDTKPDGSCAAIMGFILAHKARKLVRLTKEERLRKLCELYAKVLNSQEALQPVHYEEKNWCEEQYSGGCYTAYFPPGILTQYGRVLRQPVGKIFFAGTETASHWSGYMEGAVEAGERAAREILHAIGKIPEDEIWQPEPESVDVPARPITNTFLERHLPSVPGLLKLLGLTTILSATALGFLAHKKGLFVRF
Nature of the experiment: Inhibition of Monoamine oxidase B from rat liver mitochondria. An outline of the steps: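 Rat liver mitochondria from differential centrifugation, in 50 mM phosphate buffer pH 7.4. Preincubated with inhibitor (10⁻⁸–10⁻³ or 10⁻⁴ M) for 60 min at 37 °C. MAO-B activity measured radiometrically as ¹⁴C-aldehyde formed from 10 μM [¹⁴C]-phenylethylamine; IC50 reported.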

The inhibition is the relative decrease from the control value, in per cent. As usually defined, the MIC50 is the lowest concentration that inhibits either 50% of growth or 50% of the strains tested, depending on the study. A lower MIC50 goes with greater potency. `CO[C@H]1/C=C/O[C@@]2(C)Oc3c(C)c(O)c4c(O)c(c(/C=N/N5CCN(C)CC5)c(O)c4c3C2=O)NC(=O)/C(C)=C\C=C\[C@H](C)[C@H](O)[C@@H](C)[C@@H](O)[C@@H](C)[C@H](OC(C)=O)[C@@H]1C` [RIFAMPIN] had an inhibition at 0.2 µg/mL in experiment [1] of 54.8%. In experiment [2], this compound displayed an inhibition at 2 µg/mL of 91.7%. Also, in experiment [3], the inhibition at 20 µg/mL was found to be 94.3%. In addition, the MIC50 in experiment [4] came out at 0.1 µg/mL (≈ 0.122 µM).

The term pIC50 denotes −log10 of the IC50, conventionally taken in molar units. As for `Nc1nnc2c3ccccc3n(Cc3ccccc3)c2c1-c1ccccc1Cl`, the pIC50 in experiment [5] is 4.75; in experiment [6], 4.45. For the same compound, the inhibition at 0.2 µg/mL in experiment [1] was 0%. This compound yielded an inhibition at 2 µg/mL in experiment [2] of 0%. The same compound displayed an inhibition at 20 µg/mL in experiment [3] of 50.8%.

Turning to `CC(C)c1ccc(-c2c3nc4ccc(Br)cc4c-3n[nH]c2N)cc1`, the results for the pIC50 in experiment [5] and in experiment [6] were 4.20 and 4.10, respectively. In experiment [1], this compound came in with an inhibition at 0.2 µg/mL of 7.1%. Besides, the inhibition at 2 µg/mL in experiment [2] amounted to 56.3%. Further, testing at 20 µg/mL in experiment [3] gave an inhibition of 88.5%. The compound also had an MIC50 in experiment [4] of 1.77 µg/mL (≈ 4.64 µM).

As to `NNC(=O)c1ccncc1` [ISONIAZID], 0.2 µg/mL produced 49.7% inhibition in experiment [1]. Moreover, the inhibition at 2 µg/mL in experiment [2] stood at 59.1%. Further, testing at 20 µg/mL in experiment [3] gave an inhibition of 68.7%. This compound also had an MIC50 in experiment [4] of 0.25 µg/mL (≈ 1.82 µM).

Turning to `CCn1c2ccccc2c2nnc(N)c(-c3ccccc3Cl)c21`, the pIC50 in experiment [5] and in experiment [6] was ~3.00 in each case. Besides, 0.2 µg/mL produced 0% inhibition in experiment [1]. The same compound had an inhibition at 2 µg/mL in experiment [2] of 0%. This compound also showed an inhibition at 20 µg/mL in experiment [3] of 15.9%.

With `Cc1ccc(-c2c3nc4ccccc4c-3n[nH]c2N)cc1`, the pIC50 in experiment [5] was 4.50; in experiment [6] it was 3.80. Further, in experiment [1], the inhibition at 0.2 µg/mL was 0%. The compound further displayed an inhibition at 2 µg/mL in experiment [2] of 0%. In experiment [3], this compound had an inhibition at 20 µg/mL of 40.5%. In experiment [4], this compound returned an MIC50 of 16.5 µg/mL (≈ 60.1 µM).

On to `Cn1c2ccccc2c2nnc(N)c(-c3ccccc3Cl)c21`, for which the pIC50 in experiment [5] and in experiment [6] was ~3.00 in each case. This compound yielded an inhibition at 0.2 µg/mL in experiment [1] of 0%. For the same compound, in experiment [2], 2 µg/mL produced 0% inhibition. This compound also yielded an inhibition at 20 µg/mL in experiment [3] of 3.1%.

Take `CC(C)c1ccc(-c2c3nc4ccccc4c-3n[nH]c2N)cc1`: the pIC50 in experiment [5] and in experiment [6] was < 3.00 throughout. In addition, the inhibition at 0.2 µg/mL in experiment [1] amounted to 8.7%. The same compound returned an inhibition at 2 µg/mL in experiment [2] of 32.9%. In experiment [3], this compound returned an inhibition at 20 µg/mL of 61.9%. In experiment [4], this compound came in with an MIC50 of 12.6 µg/mL (≈ 41.8 µM).

Turning to `COc1ccc(-c2c3nc4ccccc4c-3n[nH]c2N)cc1`, the inhibition at 0.2 µg/mL in experiment [1] stood at 0%. The compound also had an inhibition at 2 µg/mL in experiment [2] of 0%. The compound also had an inhibition at 20 µg/mL in experiment [3] of 30.2%. Moreover, the MIC50 in experiment [4] worked out at 14.9 µg/mL (≈ 51.2 µM).

`Cn1c2ccccc2c2nnc(N)c(-c3ccccc3)c21`: the values for the pIC50 in experiment [5] and in experiment [6] were 4.55 and ~3.00, respectively. In experiment [1], this compound returned an inhibition at 0.2 µg/mL of 2.3%. The compound further yielded an inhibition at 2 µg/mL in experiment [2] of 25.5%. The same compound gave an inhibition at 20 µg/mL in experiment [3] of 40.2%.

Take `CN(C)c1ccc(-c2c3nc4ccccc4c-3n[nH]c2N)cc1`: the pIC50 in experiment [5] was 4.10; in experiment [6], ~3.00. In experiment [1], this compound gave an inhibition at 0.2 µg/mL of 5.2%. Besides, the inhibition at 2 µg/mL in experiment [2] was 10%. The same compound registered an inhibition at 20 µg/mL in experiment [3] of 66%.

On to `CCn1c2ccccc2c2nnc(N)c(-c3ccc(C(C)C)cc3)c21`, for which the values for the negative logarithm of the IC50 (pIC50) in experiment [5] and in experiment [6] were 4.00 and 4.80, respectively. In addition, the inhibition at 0.2 µg/mL in experiment [1] amounted to 0%. Besides, the inhibition at 2 µg/mL in experiment [2] amounted to 10.5%. Besides, the inhibition at 20 µg/mL in experiment [3] worked out at 94.3%. For the same compound, in experiment [4], the MIC50 came to 10.5 µg/mL (≈ 31.7 µM).

Turning to `CC(C)c1ccc(-c2c(N)nnc3c4cc(Br)ccc4n(C)c23)cc1`, the inhibition at 0.2 µg/mL in experiment [1] was found to be 0%. In experiment [2], the inhibition at 2 µg/mL turned out to be 0%. Testing at 20 µg/mL in experiment [3] gave an inhibition of 60.7%. Also, the MIC50 in experiment [4] was determined as 17.1 µg/mL (≈ 43.3 µM).

For `Cn1c2ccccc2c2nnc(N)c(-c3cccc(Br)c3)c21`, the pIC50 in experiment [5] was 4.20; in experiment [6], 4.00. Also, in experiment [1], the inhibition at 0.2 µg/mL stood at 0%. In experiment [2], this compound had an inhibition at 2 µg/mL of 0%. In experiment [3], this compound showed an inhibition at 20 µg/mL of 60.1%.
